ARFGAP1 inh – inhibits rat ARF GTPase activating protein 1; Arfgap1-stimulated ARF1 GTP hydrolysis, GDP FP detection; inhibition, % at 16.5 µM; 0.26% of 360,000 active; AID 651572;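 active means inhibition above a per-plate limit, mean inhibition of low control wells plus 3 SD, cut at about 25% in these data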;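 further: 0% = DMSO wells with enzyme and 100% = wells lacking Arfgap1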
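Repeats: one replicate per compound; assay system: rat Arfgap1 catalytic domain, aa 1-136; times: enzyme reaction 120 min at 25 °C after 20 min preincubation; detection: FP of antibody-bound GDP Alexa 633 tracer, ex 620/em 688 nm; benchmarks: high control wells lacking Arfgap1, low control full reaction with DMSO; reagent: human ARF1(Δ1-17)-GTP substrate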
ASAP1 inh – blocks human ASAP1-stimulated Arf1 GTP hydrolysis; 0.19% of 360,000 active; inhibition, % at 16.5 µM; AID 624377; Q9ULH1; GDP FP detection; in the data active means inhibition above about 25%;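 further: 0% = vehicle with enzyme and substrate and 100% = no enzyme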
Target sequence (Q9ULH1 325-724 limits assumed): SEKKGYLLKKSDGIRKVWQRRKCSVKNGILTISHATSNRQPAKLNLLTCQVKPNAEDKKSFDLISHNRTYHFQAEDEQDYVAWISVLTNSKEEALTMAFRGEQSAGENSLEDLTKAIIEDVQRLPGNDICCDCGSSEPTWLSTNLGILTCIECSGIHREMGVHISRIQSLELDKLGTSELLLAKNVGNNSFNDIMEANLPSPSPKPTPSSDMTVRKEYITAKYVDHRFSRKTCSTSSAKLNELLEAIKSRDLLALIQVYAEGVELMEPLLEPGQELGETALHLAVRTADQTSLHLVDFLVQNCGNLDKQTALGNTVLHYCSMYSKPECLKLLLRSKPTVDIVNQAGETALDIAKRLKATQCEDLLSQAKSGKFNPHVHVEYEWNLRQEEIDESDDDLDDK
CendR NRP1 mod – NRP-1/CendR interaction modulation. AID 602438. O14786. FAM-RPARPAR peptide binding to NRP-1, fluorescence polarization. inhibition, % at 25 µM. 0.85% of 360,000 active;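 active means inhibition or corrected inhibition above about 18%, plus a signal ratio from 0.5 to 1.5, limit read from the data, passing the limit was not always enough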
V-ATPase pH – yeast V-ATPase proton transport regulation by pHLuorin | S. cerevisiae, pHLuorin cytosolic pH fluorescence | 0.37% of 350,000 active | response, % at 10 µM | AID 504577; in the data active means response mostly above about 7.3%, no sharp cut-off; inactive means mostly below about 5.4%; further: actives read high
Granule exo inh – lytic granule exocytosis inhibition. TALL-104 LAMP-1 surface exposure, flow cytometry; cells stimulated with thapsigargin and PMA. inhibition, % at 10 µM. 0.66% of 360,000 active. AID 651702;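 active means inhibition above about 55%, limit read from the data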
* hit, by the source's call; . = no result given. Only some compounds are listed: those with a hit (about 2.2% of all), similar ones and a draw of the others.

SMILES	ARFGAP1 inh	ASAP1 inh	CendR NRP1 mod	V-ATPase pH	Granule exo inh
NNC(=O)c1ccc(N2CCCCCC2)c([N+](=O)[O-])c1	6.0	4.8	31.2*	2.1	4.1
COC(C[C@H]1O[C@@H]1[C@H](O)[C@H](C)OCc1ccccc1)OC	4.4	2.1	26.0*	-6.9	-5.2
COc1ccccc1NC1=C(NC(C)=O)C(=O)c2ccccc2C1=O	10.1	1.8	10.5	-6.3	90.2*
C=CCC1(CC=C)CCCN1C(=O)c1cc(COc2cncc(Cl)c2)on1	5.0	-4.4	5.2	-2.0	-12.2
CN(C)c1ccc(N=Cc2nc(-c3ccccc3)oc2OC(=O)c2cccc(Cl)c2)cc1	-6.6	2.7	28.3*	2.7	27.6
COc1ccc(S(=O)(=O)N2CCOCC2)cc1NC(=O)COC(=O)C1COc2ccccc2O1 (configuration not stated)	9.0	3.1	27.8*	3.0	-2.4
O=c1c2[nH]cnc2n(-c2ccccc2)c(=O)n1Cc1ccccc1	-0.2	-14.8	-8.1	0.1	4.0
Cc1ccccc1NC(=O)CCC(=O)N/N=C/c1cccnc1	-12.1	-14.3	21.6*	-1.5	-0.5
COC(=O)[C@]12C[C@H](CC(=O)NCCCN3CCCC3=O)C(=O)N(Cc3ccccc3)C1=C[C@H](C(C)(C)C)O[C@@H]2C	-2.5	-0.3	.	.	.
O=C(c1ccc(-c2cccc(C(F)(F)F)c2)o1)N1CCN(c2ccccc2O)CC1	3.1	3.3	-0.9	1.2	-1.1
c1ccc(-c2nc(-n3nc4ccccc4n3)nc3ccccc23)cc1	5.7	4.9	-12.8	5.7	65.3*
O=C(NNC(=O)C1CCN(Cc2ccccc2)CC1)c1cccc(Cl)c1	8.2	-12.2	23.3*	1.3	0.0
CCCN(CCC)S(=O)(=O)c1ccc(C(=O)Nc2nnc(-c3cc(OC)cc(OC)c3)o2)cc1	.	.	24.7*	-4.8	6.7
Cc1ccc2c(c1)c(C1=c3ccccc3=NC1=O)c(O)n2C	2.5	-3.9	11.8	0.1	6.2
O=S1(=O)N[C@@H](Cc2ccccc2)COc2cc(N3CCCCC3)ccc21	7.8	-1.5	.	.	.
COC/C=C/C1=CC2=CC(=O)C(C)(OC(=O)c3cnc4ccccc4n3)C(=O)C2=CN1c1ccc(OC)cc1 (configuration not stated)	11.7	3.4	21.2	-2.8	-5.4
COC(=O)c1cc2c(c3c4cc(OC)ccc4n(C(=O)c4ccccc4)c13)C(=O)N(C1CCCCC1)C2	3.4	2.0	.	.	.
Nc1[nH]c(C(=O)c2ccc(Br)cc2)c(-c2ccncc2)c1C(=O)c1ccccc1	11.7	3.3	.	.	.
C#CCOCCOCCOCCNc1nc(N2CCN(C(=O)CCCCCCCCCCNC(=O)[C@H](CO)n3cc(CCCSC)nn3)CC2)nc(N2CCN(C(=O)CCCCCCCCCCNC(=O)[C@H](CCCN=C(N)N)n3cc(C[C@@H](C)CC)nn3)CC2)n1	.	.	25.1*	-2.1	-3.4
CC1=CN2C(=N)/C(=C/c3ccc([N+](=O)[O-])o3)C(=O)N=C2S1	-2.4	-1.1	136.2	142.8*	80.3*
COc1ccc(OC)c(Nc2nc3nonc3nc2N2CCCCC2)c1	-9.6	-16.6	49.1*	-3.5	-0.4
C=CCNC(=S)N(C)[C@H]1C[C@H]2c3cc(-c4ccccc4C)ccc3CCN2C[C@H]1[C@H](C)O	-4.3	-2.5	.	.	.
CCCCOc1ccc(C(=O)N/C(=C/C=C/c2ccccc2)C(=O)NC)cc1	-3.9	-8.6	8.2	7.8	0.7
CCCN1Cc2cccc(C(=O)NC(CC(=O)OCC)c3ccc(C)cc3)c2C1=O (configuration not stated)	7.8	1.3	15.0	-2.0	-1.2
CCOc1ccc(N(CC(=O)NC2CCC(C)CC2)S(=O)(=O)c2c(C)noc2C)cc1 (configuration not stated)	-3.5	5.6	5.9	-1.5	-0.2
SMILES	ARFGAP1 inh	ASAP1 inh	CendR NRP1 mod	V-ATPase pH	Granule exo inh
Cc1ccc(N2C(=O)NC(NS(=O)(=O)c3ccccc3)(C(F)(F)F)C2=O)cc1 (configuration not stated)	9.5	2.7	25.6*	-0.3	6.0
CC1(c2nnnn2-c2ccc3c(c2)OCCO3)CCC(=O)N1CCc1ccc(O)cc1 (configuration not stated)	-6.3	12.7	11.4	.	-5.7
CC(C)(C)c1nn(-c2ccccc2)c2[nH]c(=O)c(C=O)cc12	-5.7	-7.3	-10.2	-1.8	61.7*
CCOC(=O)c1c(CSC(=N)N)n(-c2ccccc2)c2cc(Br)c(OC(C)=O)cc12	4.6	-8.8	2.9	-3.5	80.6*
Cc1nn(C)c(C(=O)Nc2c(C)nn(Cc3c(F)c(F)c(F)c(F)c3F)c2C)c1Br	-2.9	-3.3	0.0	-0.1	1.8
CN(CC(=O)Nc1ccc(Cl)c(Cl)c1)CC(=O)Nc1ccc2c(c1)OCO2	9.3	2.6	4.9	3.0	9.7
CCOC(=O)c1c(-c2ccc(C)o2)csc1NC(=O)CN1CCOCC1	-4.8	16.8	6.7	-1.0	-2.9
Cc1ccccc1OCCCN1CCC(C(O)(c2ccccc2)c2ccccc2)CC1	-8.1	-5.5	.	.	.
CSc1n[nH]c(-c2cccs2)n1	7.0	-1.3	.	.	.
O=C(NCCN1CCCCCC1)C1CCN(S(=O)(=O)N2CCOCC2)CC1	1.0	6.4	22.6*	-4.3	7.3

Bioassay records deposited in PubChem BioAssay by several laboratories.
